Source: ChEMBL document CHEMBL2062453, “Lead optimization through VLAK protocol: new annelated pyrrolo-pyrimidine derivatives as antitumor agents” (2012)

Assays:
Assay type in all cases: functional
SR = assay: Cytotoxicity against human SR cells after 48 hrs by SRB assay
Procedure, shortened: (§1)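 NCI 60-panel five-dose screen. Cells in RPMI 1640 with 5% FBS and 2 mM glutamine, plated at 5000–40,000 cells/well and preincubated 24 h at 37 °C under 5% CO2. Five 10-fold or half-log dilutions were added from a DMSO stock for 48 h. Cells were TCA-fixed (SR settled cells: 16% final), SRB-stained and read at 515 nm. GI50 was taken where (Ti−Tz)/(C−Tz)×100 = 50.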

IGROV-1 = assay: Cytotoxicity against human IGROV1 cells after 48 hrs by SRB assay; conditions: IGROV-1, 48 h
Procedure, shortened: (§2)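 NCI 60-cell five-dose screen. Cells grown in RPMI 1640 with 5% FBS and 2 mM glutamine, plated at 5000–40,000 cells/well, and preincubated 24 h at 37 °C in 5% CO2. Time-zero plates fixed with TCA. Five serial dilutions of DMSO stock added, then 48 h exposure. TCA fixation, 0.4% SRB staining, absorbance read at 515 nm. GI50 from [(Ti−Tz)/(C−Tz)]×100 = 50.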

K562 = assay: Cytotoxicity against human K562 cells after 48 hrs by SRB assay; conditions: K562, 48 h; procedure, shortened: as §2
UACC-257 = assay: Cytotoxicity against human UACC257 cells after 48 hrs by SRB assay; conditions: UACC-257, 48 h; procedure, shortened: as §1
[1] = read-out: pLC50 (the source's name) (converted)

`CSC1=Nc2c(c(C)c(-c3ccccc3)n2CCCCl)C2=NC(=O)CN12` was tested. Which GI50 (SR) did it give?
Its GI50 is 3.47 µM.

What about the CC50 (SR; [1]) of the same compound?
Its CC50 is over 100 µM.

What about the TGI (SR; read-out: pTGI) of the same compound?
The TGI was over 100 µM.

And the GI50 (IGROV-1)?
The GI50 was 3.55 µM.

What about the CC50 (IGROV-1; [1]) of the same compound?
Its CC50 is 95.5 µM.

And the TGI (IGROV-1; read-out: pTGI (converted))?
Its TGI is 21.4 µM.

And the GI50 (K562)?
The GI50 was 5.75 µM.

And the CC50 (K562; [1])?
Its CC50 is over 100 µM.

And the TGI (K562; read-out: pTGI)?
The TGI was over 100 µM.

What about the GI50 (UACC-257) of the same compound?
The GI50 was 12.6 µM.

What about the CC50 (UACC-257; [1]) of the same compound?
The CC50 was 64.6 µM.

What about the TGI (UACC-257; read-out: pTGI (converted)) of the same compound?
The TGI was 28.2 µM.
